A short description of data set [1]: Inhibition of H+/K+ ATPase in hog gastric mucosa. The class given is tissue-based, Sus scrofa. Summed up: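 Hog gastric H+/K+-ATPase (0.5–1 µg/100 µl), nigericin 1:1 with enzyme. Buffer 4 mM Pipes/8 mM Tris pH 7.4, 0.25 M sucrose, 1 mM MgCl2, 1 mM KCl as stimulant. Compounds 1e-4 to 1e-9 M final from DMSO stocks. Started with 1 mM Na-ATP, 30 min at room temperature. Phosphate read by malachite green at 680 nm; sigmoidal fit gives IC50.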

A further data set deals with Gastric gland. Briefly: Effect on acid secretion in rabbit intact gastric glands assessed as inhibition of [14C][…] accumulation. It counts as functional, tissue-based. To be noted: Oryctolagus cuniculus. A digest of the protocol: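 Glands stimulated with 1 mM dibutyryl cAMP with or without inhibitor (3 nM–100 µM). Stopped by centrifugation, 10 s at 20,000g. 14C-aminopyrine radioactivity measured in supernatant and in NaOH-dissolved pellet. Accumulation taken from the pellet/supernatant ratio, normalized to gland wet/dry weight. IC50 obtained by fitting the expected inhibition equation.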

Data set [2] is described as follows: Dissociation constant, pKa of the compound. The class given is physicochemical. A digest of the protocol: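 Potentiometric co-solvent titration in 0.15 mol/l KCl over pH 2.0–11.0 at 25 °C. Methanol used as co-solvent in varying portions, with 0.5 mol/l KOH and HCl as titrants.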
A short description of data set [3]: Distribution coefficient, log D at pH 7.4. Particulars: octanol/water. It counts as physicochemical. Summed up: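 Potentiometric titration, pH 2.0–11.0, 25 °C, in 0.15 mol/l KCl mixed with water-saturated 1-octanol in varying octanol portions. Titrants were 0.5 mol/l KOH and HCl. Distribution coefficients between 1-octanol and aqueous KCl were derived from these titrations.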

Each structure is given as a SMILES string.

Broadly, the IC50 is the midpoint of a concentration-inhibition curve. A word on the pKa: it is the negative logarithm of the acid dissociation constant. Read a high pKa as a group that holds its proton tightly. The logD is the decadic logarithm of the distribution of all forms, ionised or not, between an organic phase and buffer at a given pH. `Cc1nc2c3c(c(C(=O)N4CCCC4)cn2c1C)CCC(c1ccccc1)C3` (configuration not stated): the “Log IC50” value in data set [1] is given as -5.9. For the same compound, the half-maximal inhibitory concentration (IC50) in the data set with Gastric gland was 0.316 µM. The compound further came in with a pKa in data set [2] of 7.2. In data set [3], this compound displayed a logD of 3.37.
For `Cc1nc2c3c(ccn2c1C)CCC(c1ccccc1)C3` (configuration not stated), the “Log IC50” value in data set [1] is reported as -6.6. The IC50 in the data set on Gastric gland is 0.794 µM. This compound also yielded a pKa in data set [2] of 8.05. The same compound displayed a logD in data set [3] of 3.9.
In the case of `Cc1nc2c3c(c(C(N)=O)cn2c1C)CCC(c1ccccc1)C3` (configuration not stated), the “Log IC50” value in data set [1] is on record as -5.9. The half-maximal inhibitory concentration (IC50) with Gastric gland is 2 µM. This compound yielded a pKa in data set [2] of 7.26. The compound further registered a logD in data set [3] of 3.21.
Take `Cc1nc2c3c(c(C(=O)N(C)C)cn2c1C)CCC(c1ccccc1)C3` (configuration not stated): in data set [1], the “Log IC50” value is reported as -6. In addition, in the data set with Gastric gland, the IC50 is 0.398 µM. In data set [2], the pKa stood at 7.16. Further, the logD in data set [3] was found to be 2.9.
With `Cc1nc2c3c(c(C(=O)N4CCOCC4)cn2c1C)CCC(c1ccccc1)C3` (configuration not stated), the “Log IC50” value in data set [1] is on record as -5. In addition, the 50% inhibitory concentration (IC50) in the data set on Gastric gland was 6.31 µM. In data set [2], the pKa came to 7.05. In data set [3], this compound registered a logD of 2.76.
Take `Cc1nc2c3c(c(C(=O)N(C)C)cn2c1CO)CCC(c1ccccc1)C3` (configuration not stated): the “Log IC50” value in data set [1] is on record as -5.5. The IC50 with Gastric gland was 10 µM. Besides, the pKa in data set [2] was 6.32. In addition, the pH-dependent lipophilicity (logD) in data set [3] worked out at 2.23.
Take `Cc1cn2ccc3c(c2n1)CC(c1ccccc1)CC3` (configuration not stated): the “Log IC50” value in data set [1] was -5.1. Further, in the data set on Gastric gland, the 50% inhibitory concentration (IC50) was 7.94 µM. The pKa in data set [2] is 7.63. In data set [3], this compound registered a logD of 3.81.
`Cc1cn2cc(C(=O)N(C)C)c3c(c2n1)CC(c1ccccc1)CC3` (configuration not stated): the “Log IC50” value in data set [1] is reported as -4.8. Moreover, in the data set with Gastric gland, the IC50 is 7.94 µM. In data set [2], this compound came in with a pKa of 6.67. Moreover, in data set [3], the logD amounted to 2.77.
As for `COCc1cn2c(C)c(C)nc2c2c1CCC(c1ccccc1)C2` (configuration not stated), the “Log IC50” value in data set [1] was -6.3. Also, the 50% inhibitory concentration (IC50) in the data set with Gastric gland is 2 µM. In data set [2], the pKa came out at 7.79. In data set [3], this compound registered a logD of 3.93.
Turning to `Cc1nc2c3c(c(C(=O)NCCO)cn2c1C)CCC(c1ccccc1)C3` (configuration not stated), the “Log IC50” value in data set [1] is -5.9. In addition, the IC50 with Gastric gland is 10 µM. The compound further showed a pKa in data set [2] of 7.22. Besides, in data set [3], the pH-dependent lipophilicity (logD) was found to be 2.81.
`Cc1nc2c3c(ccn2c1CC#N)CCC(c1ccccc1)O3` (configuration not stated): the “Log IC50” value in data set [1] is -7. For the same compound, the IC50 in the data set on Gastric gland was 0.0631 µM.
In the case of `COCCNC(=O)c1cn2c(C)c(C)nc2c2c1CCC(c1ccccc1)C2` (configuration not stated), the “Log IC50” value in data set [1] is reported as -4.9. Moreover, in the data set with Gastric gland, the IC50 was 1.26 µM. This compound showed a pKa in data set [2] of 7.22. Further, the log distribution coefficient (logD) in data set [3] worked out at 3.31.
Turning to `CNC(=O)c1cn2c(C)c(C)nc2c2c1CCC(c1ccccc1)C2` (configuration not stated), the “Log IC50” value in data set [1] is -6.2. In the data set with Gastric gland, the half-maximal inhibitory concentration (IC50) was 1 µM.
For the compound `Cc1nc2c3c(c(C(=O)N(C)C)cn2c1Br)CCC(c1ccccc1)C3` (configuration not stated), the “Log IC50” value in data set [1] is -4.9. Besides, the IC50 in the data set on Gastric gland was 10 µM. This compound also registered a pKa in data set [2] of 5.11. Also, in data set [3], the logD stood at 3.8.

For the origin of these results see ChEMBL document CHEMBL1137528, “Preparation of tetrahydroimidazo[2,1-a]isoquinolines and their use as inhibitors of gastric acid secretion” (Bioorg Med Chem, 2007).
